Test results: ChEMBL document CHEMBL3286330, “Multivalent design of long-acting β(2)-adrenoceptor agonists incorporating biarylamines” (Bioorg Med Chem Lett, 2014)
Calls of active or inactive are those of the source. No cut-off for these calls is given here.

Tests used:
[1] = molecular target: T1, Beta-2 adrenergic receptor (Homo sapiens, UniProt P07550); assay: Agonist activity at human beta2 receptor in BEAS-2B cells assessed as cAMP accumulation by radioimmunoassay; type: functional, cell-based
T1 sequence (P07550 whole entry): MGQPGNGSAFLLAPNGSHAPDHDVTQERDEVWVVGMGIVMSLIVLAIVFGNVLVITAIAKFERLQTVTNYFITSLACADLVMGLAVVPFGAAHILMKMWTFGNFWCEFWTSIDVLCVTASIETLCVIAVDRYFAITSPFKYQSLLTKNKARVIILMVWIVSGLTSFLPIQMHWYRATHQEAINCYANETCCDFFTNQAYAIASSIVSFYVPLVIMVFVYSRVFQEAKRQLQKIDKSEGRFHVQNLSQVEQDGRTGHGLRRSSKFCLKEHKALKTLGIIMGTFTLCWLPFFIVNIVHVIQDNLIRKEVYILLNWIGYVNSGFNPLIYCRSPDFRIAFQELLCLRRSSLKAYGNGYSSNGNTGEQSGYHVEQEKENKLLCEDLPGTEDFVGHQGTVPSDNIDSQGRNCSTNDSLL

[2] = molecular target: T1, Beta-2 adrenergic receptor; assay: Agonist activity at human recombinant beta2 receptor assessed as cAMP accumulation by radioimmunoassay and cell based assay; type: functional
[3] = molecular target: T2, Beta-2 adrenergic receptor (Cavia porcellus, UniProt Q8K4Z4); assay: Agonist activity at beta2 receptor in guinea pig trachea assessed as slow onset of inhibition of electrically stimulated contraction
T2 sequence (Q8K4Z4 whole entry): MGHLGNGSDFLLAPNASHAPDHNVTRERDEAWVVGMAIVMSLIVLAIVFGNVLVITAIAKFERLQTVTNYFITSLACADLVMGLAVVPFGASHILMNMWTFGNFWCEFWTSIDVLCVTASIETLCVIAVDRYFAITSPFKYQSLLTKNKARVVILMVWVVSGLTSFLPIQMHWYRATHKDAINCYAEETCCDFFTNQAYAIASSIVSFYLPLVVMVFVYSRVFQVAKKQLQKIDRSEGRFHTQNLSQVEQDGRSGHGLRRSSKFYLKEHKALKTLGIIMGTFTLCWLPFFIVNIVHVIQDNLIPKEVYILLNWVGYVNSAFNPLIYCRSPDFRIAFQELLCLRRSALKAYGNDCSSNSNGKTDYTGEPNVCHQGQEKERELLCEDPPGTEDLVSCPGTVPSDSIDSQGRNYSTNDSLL
Procedure, shortened: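 Guinea pigs pretreated with 6-hydroxy-dopamine (200 mg/kg i.p.) 24 h before. Opened 5 mm tracheal rings between platinum electrodes in normal-K+ (4.7 mM) Krebs at 37 °C with 10 µM indomethacin, 1 µM choline, 3 µM guanethidine. Field stimulation: 9 V, 10 Hz, 1 ms pulses, 10 s train every 100 s. Resting tension 1 g, 1 h equilibration. Onset is the time to maximum effect at an EC80 concentration; slow is >30 min.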

[4] = molecular target: T3, Beta-1 adrenergic receptor (Homo sapiens, UniProt P08588); assay: Displacement of [3H]dihydroalprenolol from beta1 receptor (unknown origin) by liquid scintillation counting and cell based assay
T3 sequence (P08588 whole entry): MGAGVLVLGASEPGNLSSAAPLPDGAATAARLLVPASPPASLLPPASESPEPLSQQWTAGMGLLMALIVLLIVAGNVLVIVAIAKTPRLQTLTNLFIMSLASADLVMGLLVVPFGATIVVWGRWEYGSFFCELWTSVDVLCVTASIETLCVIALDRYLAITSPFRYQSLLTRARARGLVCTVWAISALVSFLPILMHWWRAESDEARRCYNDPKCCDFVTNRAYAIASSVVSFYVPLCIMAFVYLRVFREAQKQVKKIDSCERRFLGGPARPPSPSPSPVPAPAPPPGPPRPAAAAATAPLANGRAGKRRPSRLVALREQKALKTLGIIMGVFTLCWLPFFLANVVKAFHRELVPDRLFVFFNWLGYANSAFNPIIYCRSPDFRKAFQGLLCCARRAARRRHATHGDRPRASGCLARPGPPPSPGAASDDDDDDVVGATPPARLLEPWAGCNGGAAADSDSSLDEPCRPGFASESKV

[5] = molecular target: T1, Beta-2 adrenergic receptor; assay: Displacement of [3H]dihydroalprenolol from beta2 receptor (unknown origin) by liquid scintillation counting and cell based assay
[6] = molecular target: T2, Beta-2 adrenergic receptor; assay: Agonist activity at beta2 receptor in guinea pig trachea assessed as fast onset of inhibition of electrically stimulated contraction
Homo sapiens [7] = organism: Homo sapiens; assay: Selectivity ratio Ki for beta1 receptor (unknown origin) to Ki for beta2 receptor (unknown origin)
Homo sapiens [8] = organism: Homo sapiens; assay: Selectivity ratio EC50 for human beta2 receptor to EC50 for human beta3 receptor
Procedure, shortened: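 cAMP accumulation in whole cells overexpressing cloned human β-adrenoceptor subtypes, measured by homogeneous radioimmunoassay (Flashplate). Reported as pEC50. Functional selectivity is the ratio of EC50 values (β3 EC50/β2 EC50 for β3; β1 EC50/β2 EC50 for β1).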

Cavia porcellus [9] = assay: Inhibition of acetylcholine-induced bronchoconstriction in male guinea pig assessed as pulmonary resistance at 1 -100 ug/ml administered via nebulization for 10 mins measured after 1.5 hrs by plethysmograph; type: functional, organism-based
[10] = molecular target: T3, Beta-1 adrenergic receptor; assay: Agonist activity at human recombinant beta1 receptor assessed as cAMP accumulation by radioimmunoassay and cell based assay
Homo sapiens [11] = organism: Homo sapiens; assay: Selectivity ratio EC50 for human beta2 receptor to EC50 for human beta1 receptor
Procedure, shortened: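 cAMP accumulation in whole cells overexpressing cloned human β2- or β1-adrenoceptor, measured by homogeneous radioimmunoassay. Selectivity is the ratio of agonist EC50s, β1 EC50/β2 EC50.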

Cavia porcellus [12] = assay: Inhibition of acetylcholine-induced bronchoconstriction in male guinea pig assessed as pulmonary resistance administered via nebulization for 10 mins measured after 72 hrs by plethysmograph; type: functional, organism-based
Procedure, shortened: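 Guinea pigs dosed by nebulizer, 72 h before measurement. Pulmonary resistance measured in anesthetized, spontaneously breathing animals by head-out plethysmograph. Bronchoconstriction induced by increasing intravenous acetylcholine doses; PD2 is the ACh dose that doubles baseline resistance.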

[13] = molecular target: Beta-3 adrenergic receptor (Homo sapiens, UniProt P13945); assay: Agonist activity at human recombinant beta3 receptor assessed as cAMP accumulation by radioimmunoassay and cell based assay
Beta-3 adrenergic receptor, sequence (P13945 whole entry): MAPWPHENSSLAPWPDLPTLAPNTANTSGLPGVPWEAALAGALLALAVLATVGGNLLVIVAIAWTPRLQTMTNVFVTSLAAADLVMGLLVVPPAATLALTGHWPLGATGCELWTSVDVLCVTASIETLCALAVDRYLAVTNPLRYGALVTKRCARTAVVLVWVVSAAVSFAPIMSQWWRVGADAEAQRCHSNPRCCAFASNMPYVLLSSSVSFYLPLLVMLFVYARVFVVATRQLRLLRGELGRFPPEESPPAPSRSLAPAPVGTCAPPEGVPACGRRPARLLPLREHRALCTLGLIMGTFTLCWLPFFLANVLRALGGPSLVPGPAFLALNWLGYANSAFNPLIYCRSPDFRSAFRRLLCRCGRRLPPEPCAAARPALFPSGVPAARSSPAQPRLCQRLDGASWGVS

Row | SMILES | EC50 [2] [nM] | Ki [4] [nM] | Ki [5] [nM] | Ratio Ki (Homo sapiens [7]) | further results
1 | COc1ccc(Nc2ccc(CCNC[C@H](O)c3ccc(O)c(CO)c3)cc2)cc1-c1ccccc1 | 0.501 |  |  |  | EC50 [1]: 3.98 nM; EC50 [3]: 2 nM
2 | O=C(Cc1ccccc1)NC1CCN(c2ccc(CCNCC(O)c3ccc(O)c(CO)c3)cc2)CC1 (racemic) | 1000 | > 10000 | > 10000 |  | 
3 | OCc1cc(C(O)CNCCc2ccc(NCc3ccc(Cl)c(Cl)c3)cc2)ccc1O (racemic) | 1580 | > 10000 | > 10000 |  | 
4 | O=CNc1cc([C@@H](O)CNCCc2ccc(NC[C@H](O)c3ccccc3)cc2)ccc1O [MILVETEROL] |  | 10000 | 3.16 | 3030 | EC50 [6]: 0.0501 nM
5 | OCc1cc(C(O)CNCCc2ccc(Nc3cccc4ccccc34)cc2)ccc1O (racemic) | 200 | 31600 | 6310 | 5.4 | 
6 | COc1ccc(Nc2ccc(CCNC[C@H](O)c3ccc(O)c4[nH]c(=O)ccc34)cc2)cc1-c1ccccc1 | 0.126 |  |  |  | Ratio EC50 (Homo sapiens [8]): 100; EC50 [1]: 0.398 nM; inhibition (Cavia porcellus [9]): Active; EC50 [10]: 7.94 nM; Ratio EC50 (Homo sapiens [11]): 56; EC50 [3]: 2 nM; inhibition (Cavia porcellus [12]): Dose-dependent effect; EC50 [13]: 12.6 nM
7 | OCc1cc(C(O)CNCCc2ccc(Br)cc2)ccc1O (racemic) | 25.1 | > 10000 | 31600 |  | 
8 | COc1cccc(Nc2ccc(CCNCC(O)c3ccc(O)c(CO)c3)cc2)c1 (racemic) | 10 | 12600 | 631 | 17 | 
9 | OCc1cc(C(O)CNCCc2ccc(Nc3ccc(-c4ccccc4)cc3)cc2)ccc1O (racemic) | 7.94 | 12600 | 316 | 36 | 
10 | COc1ccc(Nc2ccc(CCNC[C@H](O)c3ccc(O)c(NC=O)c3)cc2)cc1-c1ccccc1 | 0.126 |  |  |  | Ratio EC50 (Homo sapiens [8]): 26; EC50 [1]: 0.794 nM; EC50 [10]: 10 nM; Ratio EC50 (Homo sapiens [11]): 75; EC50 [3]: 12.6 nM; EC50 [13]: 3.16 nM
11 | O=C(c1ccccc1)C1CCN(c2ccc(CCNCC(O)c3ccc(O)c(CO)c3)cc2)CC1 (racemic) | 1260 | 126000 | 39800 | 3.4 | 
12 | OCc1cc(C(O)CNCCc2ccc(N3CCC(c4ccccc4)CC3)cc2)ccc1O (racemic) | 398 | > 10000 | 12600 |  | 
13 | OCc1cc(C(O)CNCCc2ccc(N3CCN(c4ccccc4)CC3)cc2)ccc1O (racemic) | 200 | > 10000 | 31600 |  | 
14 | CSc1ccc(Nc2ccc(CCNCC(O)c3ccc(O)c(CO)c3)cc2)cc1 (racemic) | 2.51 | 7940 | 79.4 | 81 | 
15 | COc1ccc(Nc2ccc(CCNCC(O)c3ccc(O)c(CO)c3)cc2)cc1 (racemic) | 3.98 | 31600 | 1260 | 27 | 
16 | CCOc1ccc(Nc2ccc(CCNCC(O)c3ccc(O)c(CO)c3)cc2)cc1 (racemic) | 1.26 | 31600 | 158 | 178 | EC50 [3]: 200 nM

Row | SMILES | EC50 [2] [nM] | Ki [4] [nM] | Ki [5] [nM] | Ratio Ki (Homo sapiens [7]) | further results
17 | OCc1cc(C(O)CNCCc2ccc(Nc3ccc(F)cc3)cc2)ccc1O (racemic) | 31.6 | 7940 | 1260 | 6.5 | 
18 | OCc1cc(C(O)CNCCCCCCOCCCCc2ccccc2)ccc1O (configuration not stated) [SALMETEROL] |  |  |  |  | EC50 [3]: 31.6 nM; EC50 [13]: 1000 nM
19 | OCc1cc(C(O)CNCCc2ccc(N3CCC(Cc4ccccc4)CC3)cc2)ccc1O (racemic) | 501 | 79400 | 15800 | 4.8 | 
20 | OCc1cc(C(O)CNCCc2ccc(NCc3ccc4ccccc4c3)cc2)ccc1O (racemic) | 158 | > 10000 | > 10000 |  | 
21 | OCc1cc(C(O)CNCCc2ccc(N3CCC(CCCc4ccccc4)CC3)cc2)ccc1O (racemic) | 1580 | 126000 | 200000 | 0.6 | 
22 | COc1ccc(CN2CCN(c3ccc(CCNCC(O)c4ccc(O)c(CO)c4)cc3)CC2)cc1 (racemic) | 631 | > 10000 | > 10000 |  | 
23 | OCc1cc(C(O)CNCCc2ccc(Nc3ccc(O)cc3)cc2)ccc1O (racemic) | 200 | 39800 | 1580 | 23 | 
24 | OCc1cc(C(O)CNCCc2ccc(Nc3ccc4c(c3)CCC4)cc2)ccc1O (racemic) | 7.94 | 25100 | 794 | 31 | 
25 | OCc1cc(C(O)CNCCc2ccc(Nc3ccc(Oc4ccccc4)cc3)cc2)ccc1O (racemic) | 20 | 6310 | 316 | 16 | 
26 | CC(=O)N1CCN(c2ccc(CCNCC(O)c3ccc(O)c(CO)c3)cc2)CC1 (racemic) | 10000 | > 10000 | > 10000 |  | 
27 | COc1ccc(Nc2ccc(CCNCC(O)c3ccc(O)c(CO)c3)cc2)cc1-c1ccccc1 (racemic) | 1.26 | 20000 | 63.1 | 319 | 
28 | COC(=O)c1ccc(Nc2ccc(CCNCC(O)c3ccc(O)c(CO)c3)cc2)cc1 (racemic) | 6.31 | 10000 | 251 | 36 | 
29 | OCc1cc(C(O)CNCCc2ccc(Nc3ccc4ccccc4c3)cc2)ccc1O (racemic) | 2.51 | 12600 | 316 | 34 | 
30 | CC(C)Oc1ccc(Nc2ccc(CCNCC(O)c3ccc(O)c(CO)c3)cc2)cc1 (racemic) | 2.51 | 15800 | 100 | 158 | 
31 | OCc1cc(C(O)CNCCc2ccc(Nc3cccc(-c4ccccc4)c3)cc2)ccc1O (racemic) | 2 | 12600 | 316 | 40 | 
